These results are taken from ChEMBL document CHEMBL1127698, “Matrix metalloproteinase inhibitors containing a (carboxyalkyl)amino zinc ligand: modification of the P1 and P2' residues” (J Med Chem, 1994).

For orientation: IC50 means the concentration at which inhibition is half-maximal. Read a high IC50 as lower potency. The term half-life denotes the time needed for the level to fall by half in the phase considered. Read a low half-life as fast loss.

One series has as its target T1, Interstitial collagenase (Homo sapiens, UniProt P03956).
T1 sequence (P03956 whole entry): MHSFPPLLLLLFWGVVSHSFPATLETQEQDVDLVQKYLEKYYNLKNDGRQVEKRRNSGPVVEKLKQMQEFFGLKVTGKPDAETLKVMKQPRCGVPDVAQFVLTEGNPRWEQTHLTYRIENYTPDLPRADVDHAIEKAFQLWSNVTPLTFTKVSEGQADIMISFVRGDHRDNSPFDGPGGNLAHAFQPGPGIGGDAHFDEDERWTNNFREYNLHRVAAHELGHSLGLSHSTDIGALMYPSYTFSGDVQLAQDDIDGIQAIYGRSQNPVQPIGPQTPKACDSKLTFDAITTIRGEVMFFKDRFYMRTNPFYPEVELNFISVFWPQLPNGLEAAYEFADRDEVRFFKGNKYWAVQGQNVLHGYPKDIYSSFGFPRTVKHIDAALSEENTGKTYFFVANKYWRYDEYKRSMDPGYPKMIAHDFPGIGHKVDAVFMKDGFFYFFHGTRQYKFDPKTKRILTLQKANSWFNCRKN
The series is described as follows: Activity against human collagenase (MMP-1).

The target in another series is Stromelysin-1 (Homo sapiens, UniProt P08254). The series is described as follows: Activity against human stromelysin (MMP-3). The method, boiled down:
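Fluorogenic stromelysin assay: human enzyme 10 nM in pH 7.6 Tris buffer (200 mM NaCl, 5 mM CaCl2, 20 μM ZnSO4, 0.05% Brij 35). Inhibitors ran from 10 000 to 0.057 nM in 3-fold steps. Ki came from % inhibition vs log[inhibitor], with substrate far below Km.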

Series [1] has as its target Matrix metalloproteinase-9 (Homo sapiens, UniProt P14780). The series is described as follows: Activity against human gelatinase (MMP-9). In outline:
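Human gelatinase at 1 nM in pH 7.6 Tris buffer (200 mM NaCl, 5 mM CaCl2, 20 μM ZnSO4, 0.05% Brij 35), with inhibitors at 3-fold dilutions from 10 000 to 0.057 nM. Ki came from % inhibition vs log concentration, with substrate far below Km.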

Series [2] in a line: Half-life period for the activity is tested at pH 6.8. The series is classed as ADME. The method, boiled down: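 Inhibitor at 20 μM in 20 mM sodium phosphate, pH 6.8, held at 30 °C. Aliquots were injected every 3 h over 24 h onto C18 reverse-phase HPLC with a 5–60% acetonitrile gradient containing 0.1% TFA.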

Structures are written as SMILES. A value given as a limit tells only on which side of the number the result lay.

Sequence of Stromelysin-1 (P08254 whole entry): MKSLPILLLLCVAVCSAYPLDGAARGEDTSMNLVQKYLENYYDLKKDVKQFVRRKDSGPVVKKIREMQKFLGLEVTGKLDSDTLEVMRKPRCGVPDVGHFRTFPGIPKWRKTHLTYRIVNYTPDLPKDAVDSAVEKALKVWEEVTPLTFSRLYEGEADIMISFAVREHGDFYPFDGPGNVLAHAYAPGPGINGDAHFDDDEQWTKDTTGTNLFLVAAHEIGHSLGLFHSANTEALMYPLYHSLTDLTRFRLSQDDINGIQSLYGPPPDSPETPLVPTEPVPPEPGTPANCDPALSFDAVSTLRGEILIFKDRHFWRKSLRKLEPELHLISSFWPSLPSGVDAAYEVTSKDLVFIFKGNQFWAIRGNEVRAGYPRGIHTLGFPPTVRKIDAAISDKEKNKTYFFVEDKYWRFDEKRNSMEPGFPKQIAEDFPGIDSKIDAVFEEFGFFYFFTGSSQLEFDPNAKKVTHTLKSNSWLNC
Sequence of Matrix metalloproteinase-9 (P14780 whole entry): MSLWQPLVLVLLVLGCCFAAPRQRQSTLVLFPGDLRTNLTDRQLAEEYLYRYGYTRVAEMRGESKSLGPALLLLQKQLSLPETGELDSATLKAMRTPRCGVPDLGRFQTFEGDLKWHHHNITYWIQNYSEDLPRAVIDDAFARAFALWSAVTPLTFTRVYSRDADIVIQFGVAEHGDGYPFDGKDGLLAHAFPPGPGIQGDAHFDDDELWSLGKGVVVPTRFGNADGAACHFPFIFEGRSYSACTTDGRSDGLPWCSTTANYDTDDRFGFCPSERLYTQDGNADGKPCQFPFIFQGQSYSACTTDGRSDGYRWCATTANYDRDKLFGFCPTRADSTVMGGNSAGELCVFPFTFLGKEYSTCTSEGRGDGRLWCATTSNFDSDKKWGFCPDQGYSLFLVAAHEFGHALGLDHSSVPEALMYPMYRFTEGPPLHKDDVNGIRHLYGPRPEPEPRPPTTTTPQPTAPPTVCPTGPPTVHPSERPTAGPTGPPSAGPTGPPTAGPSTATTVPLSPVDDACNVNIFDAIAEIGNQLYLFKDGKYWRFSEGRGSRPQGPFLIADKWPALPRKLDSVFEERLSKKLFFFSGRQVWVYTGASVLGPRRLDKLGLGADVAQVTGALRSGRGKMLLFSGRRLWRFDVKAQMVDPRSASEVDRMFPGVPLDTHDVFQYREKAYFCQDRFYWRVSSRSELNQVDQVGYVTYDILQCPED

As for `CNC(=O)CNC(=O)[C@H](CC(C)C)N[C@H](CCN1C(=O)c2cc3ccccc3cc2C1=O)C(=O)O`, the IC50 is 370 nM against Interstitial collagenase, over 10000 nM against Stromelysin-1 and 124 nM in series [1].

As to `CC(C)C[C@@H](N[C@H](CCN1C(=O)c2cc3ccccc3cc2C1=O)C(=O)O)C(=O)NC(C)c1ccccc1` (some centres not stated), the IC50 against Interstitial collagenase worked out at 74 nM; against Stromelysin-1 it was 4700 nM; in series [1], 76 nM.

In the case of `CNC(=O)[C@H](CCCN=C(N)N)NC(=O)[C@H](CC(C)C)N[C@H](CCN1C(=O)c2cc3ccccc3cc2C1=O)C(=O)O`, the IC50 came to 152 nM at Interstitial collagenase, 481 nM against Stromelysin-1 and 27 nM in series [1].

For `CNC(=O)[C@H](Cc1ccccc1)NC(=O)[C@H](CC(C)C)N[C@H](CCN1C(=O)c2cccc3c(Br)ccc(c23)C1=O)C(=O)O`, the IC50 on Interstitial collagenase was 190 nM; against Stromelysin-1 it was 341 nM; in series [1] it was 28 nM.

As to `CNC(=O)[C@H](Cc1ccccc1)NC(=O)[C@H](CC(C)C)N[C@H](CCN1C(=O)c2cc3c(cc2C1=O)OCO3)C(=O)O`, the half-life in series [2] is 15.5 h. Also, the figures for the IC50 (at Interstitial collagenase; in series [1]) were 12 nM and 5 nM, respectively.

Regarding `CC(C)C[C@H](N[C@H](CCN1C(=O)c2cc3ccccc3cc2C1=O)C(=O)O)C(=O)NCCc1ccccc1`, the IC50 was 160 nM against Interstitial collagenase, over 10000 nM at Stromelysin-1 and 35 nM in series [1].

In turn, `CNC(=O)[C@H](Cc1ccccc1)NC(=O)[C@H](CC(C)C)N[C@H](CCN1C(=O)c2cc3ccccc3nc2C1=O)C(=O)O` gave a half-life in series [2] of 1.7 h. The IC50 on Interstitial collagenase stood at 22 nM; against Stromelysin-1, 518 nM; in series [1] it was 7.5 nM.

Regarding `CC(C)C[C@H](N[C@H](CCN1C(=O)c2cc3ccccc3cc2C1=O)C(=O)O)C(=O)NC1CCCc2ccccc21` (some centres not stated), the half-inhibitory concentration (IC50) on Interstitial collagenase is 108 nM; against Stromelysin-1, 2470 nM; in series [1], 75 nM.

On to `CNC(=O)[C@H](CC(C)C)N[C@H](CCN1C(=O)c2cc3ccccc3cc2C1=O)C(=O)O`, for which the values for the IC50 (on Interstitial collagenase; on Stromelysin-1; in series [1]) were 490 nM, over 10000 nM and 706 nM, respectively.

Turning to `CC(C)C[C@H](N[C@H](CCN1C(=O)c2cc3ccccc3cc2C1=O)C(=O)O)C(=O)NCc1ccc(C(=O)O)cc1`, the IC50 on Interstitial collagenase was found to be 56 nM; against Stromelysin-1, 178 nM; in series [1], 74 nM.

`CC(C)C[C@H](N[C@H](CCN1C(=O)c2cc3ccccc3cc2C1=O)C(=O)O)C(=O)NCc1cccnc1`: the IC50 at Interstitial collagenase is 139 nM; at Stromelysin-1, 309 nM; in series [1], 36 nM.

Molecule `CC(C)C[C@H](NC(=O)[C@H](CC(C)C)N[C@H](CCN1C(=O)c2cc3ccccc3cc2C1=O)C(=O)O)C(=O)NCCN1CCOCC1` gave a half-life in series [2] of 37 h. The IC50 against Interstitial collagenase was found to be 44 nM; on Stromelysin-1 it was 121 nM; in series [1] it was 13 nM.

At Interstitial collagenase, `CNC(=O)[C@H](Cc1ccccc1)NC(=O)[C@H](CC(C)C)N[C@H](CCN1C(=O)c2cc3ccc(OC)cc3cc2C1=O)C(=O)O` came in with an IC50 of 36 nM.

For `CC(C)C[C@H](N[C@H](CCN1C(=O)c2cc3ccccc3cc2C1=O)C(=O)O)C(=O)N(C)Cc1ccccc1`, the IC50 turned out to be 37 nM on Interstitial collagenase, 1160 nM at Stromelysin-1 and 57 nM in series [1].

As for `CNC(=O)[C@H](Cc1ccccc1)NC(=O)[C@H](CC(C)C)N[C@H](CCNC(=O)c1ccc2ccccc2c1)C(=O)O`, in series [2], the half-life is over 100 h. Besides, the IC50 at Interstitial collagenase amounted to 488 nM; against Stromelysin-1, 2340 nM; in series [1], 49 nM.

For `CNC(=O)[C@H](Cc1ccccc1)NC(=O)[C@H](CC(C)C)N[C@H](CCN1C(=O)c2cc3ccccc3cc2C1=O)C(=O)O`, the half-life in series [2] is 29 h. Further, the half-inhibitory concentration (IC50) on Interstitial collagenase came out at 20 nM; on Stromelysin-1, 91 nM; in series [1], 5 nM.

As to `CC(C)C[C@H](N[C@H](CCN1C(=O)c2cc3ccccc3cc2C1=O)C(=O)O)C(=O)NC(C)c1ccccc1` (some centres not stated), the values for the IC50 (against Interstitial collagenase; against Stromelysin-1; in series [1]) were 51 nM, 965 nM and 12 nM, respectively.

Take `CC(C)C[C@H](N[C@H](CCN1C(=O)c2cc3ccccc3cc2C1=O)C(=O)O)C(=O)N1CCN(C)CC1`: the figures for the IC50 (on Interstitial collagenase; on Stromelysin-1; in series [1]) were 54 nM, 1890 nM and 70 nM, respectively.

`CC(C)C[C@H](N[C@H](CCN1C(=O)c2cc3ccccc3cc2C1=O)C(=O)O)C(=O)N1CCc2ccccc2C1`: the IC50 was 84 nM on Interstitial collagenase, 2190 nM at Stromelysin-1 and 88 nM in series [1].

For the molecule `CC(C)C[C@H](N[C@H](CCN1C(=O)c2cc3ccccc3cc2C1=O)C(=O)O)C(=O)Nc1ccccc1`, the IC50 against Stromelysin-1 came out at 12500 nM; in series [1], 101 nM.

Take `CNC(=O)[C@H](Cc1ccccc1)NC(=O)[C@H](CC(C)C)N[C@H](CCNC(=O)OCc1ccccc1)C(=O)O`: the IC50 on Stromelysin-1 worked out at 3570 nM; in series [1] it was 580 nM.

With `CC(C)C[C@H](N[C@H](CCN1C(=O)c2cc3ccccc3cc2C1=O)C(=O)O)C(=O)NCc1cccc(F)c1`, the IC50 against Interstitial collagenase was determined as 41 nM; at Stromelysin-1, 1480 nM; in series [1] it was 15 nM.

For the molecule `CC(C)C[C@H](N[C@H](CCN1C(=O)c2cc3ccccc3cc2C1=O)C(=O)O)C(=O)NCc1nnn(C)n1`, the IC50 came to 270 nM on Interstitial collagenase, 2980 nM against Stromelysin-1 and 30 nM in series [1].

For `CNC(=O)[C@H](Cc1ccccc1)NC(=O)[C@H](CC(C)C)N[C@H](CCn1c(=O)c2cc3c(=O)[nH]c(=O)c3cc2c1=O)C(=O)O`, in series [2], the half-life was 1.7 h. Besides, the values for the IC50 (on Interstitial collagenase; on Stromelysin-1; in series [1]) were 38 nM, 2170 nM and 4.8 nM, respectively.

As to `CC(C)C[C@H](N[C@H](CCN1C(=O)c2cc3ccccc3cc2C1=O)C(=O)O)C(=O)NCc1ccc(S(N)(=O)=O)cc1`, the IC50 on Interstitial collagenase was 70 nM; against Stromelysin-1 it was 295 nM; in series [1], 6.7 nM.

In the case of `CNC(=O)[C@H](C)NC(=O)[C@H](CC(C)C)N[C@H](CCN1C(=O)c2cc3ccccc3cc2C1=O)C(=O)O`, the IC50 against Interstitial collagenase came out at 86 nM; against Stromelysin-1, 5630 nM; in series [1] it was 69 nM.

`CNC(=O)[C@H](Cc1ccccc1)NC(=O)[C@H](CC(C)C)N[C@H](CCN1C(=O)c2ccccc2C1=O)C(=O)O`: the half-life in series [2] was 10 h. Besides, the IC50 amounted to 81 nM against Interstitial collagenase, 5970 nM against Stromelysin-1 and 59 nM in series [1].

Consider `CNC(=O)C(NC(=O)[C@H](CC(C)C)N[C@H](CCN1C(=O)c2cc3ccccc3cc2C1=O)C(=O)O)c1ccccc1` (some centres not stated), for which the figures for the IC50 (on Interstitial collagenase; against Stromelysin-1; in series [1]) were 19 nM, 631 nM and 14 nM, respectively.

`CNC(=O)[C@H](Cc1ccc(O)cc1)NC(=O)[C@H](CC(C)C)N[C@H](CCN1C(=O)c2cc3ccccc3cc2C1=O)C(=O)O`: the concentration for half-maximal inhibition (IC50) was 29 nM on Interstitial collagenase, 72 nM at Stromelysin-1 and 3.8 nM in series [1].

As to `CC(C)C[C@H](N[C@H](CCN1C(=O)c2cc3ccccc3cc2C1=O)C(=O)O)C(=O)N(C)C`, the IC50 against Interstitial collagenase is 86 nM; against Stromelysin-1, over 10000 nM; in series [1] it was 82 nM.

Regarding `CNC(=O)[C@H](Cc1ccccc1)NC(=O)[C@H](CC(C)C)N[C@H](CCN1C(=O)c2ccc(-c3ccccc3)cc2C1=O)C(=O)O`, in series [2], the half-life is 7.8 h. The IC50 against Interstitial collagenase was determined as 19 nM; against Stromelysin-1, 216 nM; in series [1], 4.5 nM.

For `CNC(=O)[C@H](Cc1ccccc1)NC(=O)[C@H](CC(C)C)N[C@H](CCN1C(=O)c2cc3ccccc3c(OC)c2C1=O)C(=O)O`, in series [2], the half-life is 87 h. The IC50 against Interstitial collagenase is 54 nM; at Stromelysin-1, 1370 nM; in series [1], 7.4 nM.

`CCCOc1ccc2c(c1)C(=O)N(CC[C@@H](N[C@@H](CC(C)C)C(=O)N[C@@H](Cc1ccccc1)C(=O)NC)C(=O)O)C2=O` had a half-life in series [2] of 10.9 h. Besides, the IC50 at Interstitial collagenase amounted to 15 nM; against Stromelysin-1, 427 nM; in series [1], 2.1 nM.

`CC(C)C[C@H](N[C@H](CCN1C(=O)c2cc3ccccc3cc2C1=O)C(=O)O)C(=O)NCc1ccccc1`: the IC50 was found to be 87 nM against Interstitial collagenase, 1520 nM against Stromelysin-1 and 32 nM in series [1].

Consider `CNC(=O)[C@H](Cc1ccccc1)NC(=O)[C@H](CC(C)C)N[C@H](CCN1C(=O)c2cc3cccc(OC)c3cc2C1=O)C(=O)O`, for which, in series [2], the half-life is 7.2 h. The IC50 on Interstitial collagenase worked out at 36 nM; at Stromelysin-1 it was 1400 nM; in series [1], 15 nM.

In the case of `CC(C)C[C@H](N[C@H](CCN1C(=O)c2cc3ccccc3cc2C1=O)C(=O)O)C(=O)N1CCCC1c1cccnc1` (stereo in doubt; 75), the IC50 at Interstitial collagenase came out at 44 nM; against Stromelysin-1, 960 nM; in series [1], 18 nM.

Take `CC(C)C[C@H](N[C@H](CCN1C(=O)c2cc3ccccc3cc2C1=O)C(=O)O)C(=O)N1CCCC1c1cccnc1` (stereo in doubt; 76): the IC50 worked out at 164 nM on Interstitial collagenase, 4080 nM at Stromelysin-1 and 70 nM in series [1].
